Key:
A549 [1] = experiment: Induction of apoptosis in human A549 cells assessed as early apoptotic cells at 3 nM after 48 hrs by annexin V-FITC/propidium iodide staining-based flow cytometric method (reference value: 1.95%); type: functional
A549 [2] = experiment: Induction of apoptosis in human A549 cells assessed as necrotic cells at 10 nM after 48 hrs by annexin V-FITC/propidium iodide staining-based flow cytometric method (reference value: 0.01%); type: functional
A549 [3] = experiment: Disruption of mitochondrial membrane potential in human A549 cells assessed as red fluorescence intensity at 10 nM after 24 hrs by JC1 staining-based flow cytometric method (reference value: 99.2%); type: functional
[4] = Metabolic stability in Sprague-Dawley rat liver microsomes assessed as compound remaining at 180 mins in presence of NADPH regenerating system by HPLC method; type: ADME; conditions: read-out: Stability
Summary of the method: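 Rat liver microsomes incubated with compound at 37 ℃ for indicated times in buffer containing NADPH regenerating system; residual parent determined by HPLC.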

A2780 = experiment: Cytotoxicity against human A2780 cells assessed as cell viability after 48 hrs by MTT assay; type: functional, cell-based; conditions: A2780, 48 h
Summary of the method: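 Cancer cell lines treated with compound for 48 h, and viability read by MTT assay. IC50 given as mean ± SD from at least three independent experiments.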

[5] = Selectivity ratio of IC50 for quiescent HUVEC to IC50 for human A549 cells; type: ADME, cell-based; conditions: quiescent HUVEC versus A549 cells, read-out: Ratio IC50
Summary of the method: (§1)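 Selectivity ratio = IC50 in normal cells / IC50 in A549; IC50 values mean ± SE from dose-response curves of at least three independent experiments. HUVECs kept quiescent in endothelial cell medium with 0.5% fetal calf serum, no growth factor.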

[6] = Selectivity ratio of IC50 for human MCF10A cells to IC50 for human A549 cells; type: ADME, cell-based; conditions: MCF10A cells versus A549 cells, read-out: Ratio IC50; summary of the method: as §1
[7] = Cytotoxicity against human A2780/TAX cells assessed as growth inhibition after 48 hrs by MTT assay; type: functional, cell-based
Summary of the method: (§2)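 Drug-resistant lines were tested by a 48 h MTT viability assay. IC50 was derived from dose-response curves and reported as mean ± SE of at least three independent experiments.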

[8] = Cytotoxicity against human HCT8/VCT cells assessed as growth inhibition after 48 hrs by MTT assay; type: functional, cell-based; summary of the method: as §2
[9] = Cytotoxicity against human A549/CDDP cells assessed as growth inhibition after 48 hrs by MTT assay; type: functional, cell-based; conditions: A549, 48 h; summary of the method: as §2
A549 [10] = experiment: Induction of apoptosis in human A549 cells assessed as late apoptotic cells at 1 nM after 24 hrs by annexin V-FITC/propidium iodide staining-based flow cytometric method (reference value: 0.01%); type: functional
A549 [11] = experiment: Induction of apoptosis in human A549 cells assessed as late apoptotic cells at 3 nM after 24 hrs by annexin V-FITC/propidium iodide staining-based flow cytometric method (reference value: 0.01%); type: functional
A549 [12] = experiment: Induction of apoptosis in human A549 cells assessed as viable cells at 10 nM after 24 hrs by annexin V-FITC/propidium iodide staining-based flow cytometric method (reference value: 98.9%); type: functional; conditions: A549, 24 h, read-out: Activity
Summary of the method: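 A549 cells exposed 24 h or 48 h at indicated concentrations, then trypsinized, harvested and stained with Annexin V-FITC and PI; flow cytometry quadrants scored as necrotic (upper left), late apoptotic (upper right), live (bottom left) and early apoptotic (bottom right). Five independent experiments, representative shown.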

A549 [13] = experiment: Induction of apoptosis in human A549 cells assessed as late apoptotic cells at 1 nM after 48 hrs by annexin V-FITC/propidium iodide staining-based flow cytometric method (reference value: 0.01%); type: functional

remaining at 3 h [4]: 42.4%
Structure (SMILES): COc1ccc2c(/C=C(\C)C(=O)c3cc(OC)c(OC)c(OC)c3)c[nH]c2c1
Activity (A549 [1]): 26.8%
Activity (A549 [2]): 8.38%
Activity (A549 [3]): 40.7%
IC50 (A2780): 8 nM
selectivity ratio [5]: 54.3
selectivity ratio [6]: 891
IC50 [7]: 124 nM
IC50 [8]: 5 nM
IC50 [9]: 4 nM
Activity (A549 [10]): 2.12%
Activity (A549 [11]): 3.56%
viability at 0.01 µM (A549 [12]): 60.4%
Activity (A549 [13]): 14.6%
